Converted amounts (≈) assume the structure as drawn.
Tests used:
[1] = Drug level in DTT containing buffer treated with 3-((5-Phenyl-1,3,4-oxadiazol-2-yl)thio)benzo[b]thiophene-1,1-dioxide by LC-MS analysis; assay type: physicochemical
[2] = target: Inosine-5'-monophosphate dehydrogenase (Cryptococcus neoformans var. neoformans serotype D (strain JEC21 /ATCC MYA-565) (Filobasidiella neoformans), UniProt Q5KP44); experiment: Inhibition of recombinant Cryptococcus neoformans His-tagged IMPDH expressed in Escherichia coli BL21 (DE3) using IMP as substrate in presence of NAD
Sequence of Inosine-5'-monophosphate dehydrogenase (Q5KP44 whole entry): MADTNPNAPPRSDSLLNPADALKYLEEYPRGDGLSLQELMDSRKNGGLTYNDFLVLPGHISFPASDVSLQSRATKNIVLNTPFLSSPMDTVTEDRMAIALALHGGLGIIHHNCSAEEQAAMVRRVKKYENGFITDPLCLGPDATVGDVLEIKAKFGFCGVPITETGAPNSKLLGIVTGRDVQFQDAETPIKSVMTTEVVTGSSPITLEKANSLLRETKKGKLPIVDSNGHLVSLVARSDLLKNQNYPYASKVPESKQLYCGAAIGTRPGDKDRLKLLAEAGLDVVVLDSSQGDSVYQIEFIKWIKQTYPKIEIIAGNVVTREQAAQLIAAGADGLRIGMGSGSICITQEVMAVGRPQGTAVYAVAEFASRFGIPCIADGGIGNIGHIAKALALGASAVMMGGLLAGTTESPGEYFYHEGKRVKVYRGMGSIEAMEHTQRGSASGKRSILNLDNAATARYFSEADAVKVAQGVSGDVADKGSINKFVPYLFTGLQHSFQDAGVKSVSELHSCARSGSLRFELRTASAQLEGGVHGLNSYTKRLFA
Summary of the method: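 Recombinant C. neoformans IMPDH (E. coli BL21(DE3) pLysS) at 0.2 µM. IMP and NAD each 500 µM; reaction started with IMP. NADH followed at 340 nm. Compounds tested 20 to 0.02 µM. % activity normalized to no-inhibitor and 20 µM MPA controls, fitted by variable-slope dose-response; n ≥ 3.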

[3] = target: Inosine-5'-monophosphate dehydrogenase 1 (Homo sapiens, UniProt P20839); experiment: Inhibition of recombinant human His-tagged IMPDH1 expressed in Escherichia coli BL21 (DE3) using IMP as substrate in presence of NAD
Sequence of Inosine-5'-monophosphate dehydrogenase 1 (P20839 whole entry): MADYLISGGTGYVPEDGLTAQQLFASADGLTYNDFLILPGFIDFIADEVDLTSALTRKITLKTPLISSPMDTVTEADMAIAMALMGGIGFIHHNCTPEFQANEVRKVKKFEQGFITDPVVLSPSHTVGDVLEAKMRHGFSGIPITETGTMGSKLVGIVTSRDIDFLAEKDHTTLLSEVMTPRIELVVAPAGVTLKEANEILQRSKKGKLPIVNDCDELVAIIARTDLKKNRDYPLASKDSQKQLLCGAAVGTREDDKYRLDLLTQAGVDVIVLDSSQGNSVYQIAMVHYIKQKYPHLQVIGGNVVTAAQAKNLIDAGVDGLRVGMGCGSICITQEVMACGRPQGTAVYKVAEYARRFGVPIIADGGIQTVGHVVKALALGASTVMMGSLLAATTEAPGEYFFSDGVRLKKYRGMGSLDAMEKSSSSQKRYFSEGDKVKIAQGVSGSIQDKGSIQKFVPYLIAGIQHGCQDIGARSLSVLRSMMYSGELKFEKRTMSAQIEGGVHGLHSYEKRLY
Summary of the method: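 His-tag-cleaved human IMPDH from E. coli BL21(DE3) pLysS at 0.2 µM. NAD 100 µM, IMP 125 µM; reaction started with IMP. NADH followed at 340 nm. Compounds tested 30 to 0.93 µM. IC50 from variable-slope fit normalized to no-inhibitor and 20 µM MPA controls; n ≥ 3.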

[4] = target: Inosine-5'-monophosphate dehydrogenase 2 (Homo sapiens, UniProt P12268); experiment: Inhibition of recombinant human His-tagged IMPDH2 expressed in Escherichia coli BL21 (DE3) using IMP as substrate in presence of NAD
[5] = Cytotoxicity against HEK293 cells after 24 hrs by resazurin dye-based fluorescence analysis; assay type: cell-based; conditions: human
Summary of the method: (§1)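 Cells seeded at 3000 per well in DMEM with 10% FBS. Compound […], applied as a 2-fold dilution series mixed directly with the cells. Incubated 24 h at 37 °C in 5% CO2, then 10 µM resazurin was added for 3 h. Fluorescence read at ex/em 560/590 nm. DMSO served as negative control.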

[6] = Cytotoxicity against human HepG2 cells after 24 hrs by resazurin dye-based fluorescence analysis; assay type: cell-based; summary of the method: as §1
[7] = Drug metabolism in DTT containing buffer assessed as formation of 5-phenyl-1,3,4-oxadiazole-2-thiol by LC-MS analysis; assay type: physicochemical
[8] = tested on: Cryptococcus neoformans; experiment: Antifungal activity against Cryptococcus neoformans after 24 hrs by two fold serial dilution method
[9] = tested on: Candida albicans; experiment: Antifungal activity against Candida albicans after 24 hrs by OD530 reading based two fold serial dilution method

Structure (SMILES): S=c1[nH]nc(-c2ccccc2)o1
- Drug metabolism [1]: Metabolite_Detected

Structure (SMILES): O=S1(=O)C=C(Sc2nnc(-c3ccccc3)o2)c2ccccc21
- IC50 [2]: 0.37 µM
- IC50 [3]: 5.6 µM
- IC50 [4]: 2.1 µM
- CC50 at 24 h [5]: 3 µM
- CC50 at 24 h [6]: 20 µM
- Drug metabolism [7]: Metabolite_Detected
- MIC [8]: 6 µM (≈ 2.05 µg/mL)
- MIC [9]: 6 µM (≈ 2.05 µg/mL)

Structure (SMILES): O=S1(=O)C=C(Sc2nnc(-c3ccncc3)o2)c2ccccc21
- IC50 [2]: 0.76 µM
- IC50 [3]: 8.6 µM
- IC50 [4]: 2.1 µM
- CC50 at 24 h [5]: 4 µM
- CC50 at 24 h [6]: 17 µM
- MIC [8]: 9 µM (≈ 3.09 µg/mL)
- MIC [9]: 6 µM (≈ 2.06 µg/mL)

Structure (SMILES): O=S1(=O)C=C(Sc2nnc(-c3ccc(Cl)cc3)o2)c2ccccc21
- IC50 [2]: 0.49 µM
- IC50 [3]: 11.1 µM
- IC50 [4]: 1.5 µM
- CC50 at 24 h [5]: 3 µM
- CC50 at 24 h [6]: 22 µM
- MIC [8]: 16 µM (≈ 6.03 µg/mL)
- MIC [9]: 167 µM (≈ 62.9 µg/mL)

Structure (SMILES): COc1ccc(-c2nnc(SC3=CS(=O)(=O)c4ccccc43)o2)cc1
- IC50 [2]: 1.7 µM
- IC50 [3]: > 30 µM
- IC50 [4]: > 30 µM
- CC50 at 24 h [5]: 2 µM
- CC50 at 24 h [6]: 22 µM
- MIC [8]: 172 µM (≈ 64.1 µg/mL)
- MIC [9]: 172 µM (≈ 64.1 µg/mL)

Structure (SMILES): Cc1ccc(-c2nnc(SC3=CS(=O)(=O)c4ccccc43)o2)cc1
- IC50 [2]: 0.41 µM
- IC50 [3]: 20.3 µM
- IC50 [4]: 5.7 µM
- CC50 at 24 h [5]: 3 µM
- CC50 at 24 h [6]: 31 µM
- MIC [8]: 22 µM (≈ 7.84 µg/mL)
- MIC [9]: 90 µM (≈ 32.1 µg/mL)

Structure (SMILES): COC(=O)c1ccc(-c2nnc(SC3=CS(=O)(=O)c4ccccc43)o2)cc1
- IC50 [2]: 0.34 µM
- IC50 [3]: > 30 µM
- IC50 [4]: > 30 µM
- CC50 at 24 h [5]: 4 µM
- CC50 at 24 h [6]: 18 µM
- MIC [8]: 60 µM (≈ 24 µg/mL)
- MIC [9]: > 160 µM

Structure (SMILES): COc1cccc(-c2nnc(SC3=CS(=O)(=O)c4ccccc43)o2)c1
- IC50 [2]: 0.15 µM
- IC50 [3]: 4.3 µM
- IC50 [4]: 1.2 µM
- CC50 at 24 h [5]: 3 µM
- CC50 at 24 h [6]: 20 µM
- MIC [8]: 8 µM (≈ 2.98 µg/mL)
- MIC [9]: 172 µM (≈ 64.1 µg/mL)

Structure (SMILES): O=S1(=O)C=C(Sc2nnc(-c3ccccn3)o2)c2ccccc21
- IC50 [2]: 1.06 µM
- IC50 [3]: 13.2 µM
- IC50 [4]: 4.2 µM
- CC50 at 24 h [5]: 5 µM
- CC50 at 24 h [6]: 24 µM
- MIC [8]: 6 µM (≈ 2.06 µg/mL)
- MIC [9]: 4 µM (≈ 1.37 µg/mL)

Structure (SMILES): O=S1(=O)C=C(Sc2nnc(-c3cccc(Cl)c3)o2)c2ccccc21
- IC50 [2]: 0.4 µM
- IC50 [3]: 10.1 µM
- IC50 [4]: 1.6 µM
- CC50 at 24 h [5]: 6 µM
- CC50 at 24 h [6]: 27 µM
- MIC [8]: 6 µM (≈ 2.26 µg/mL)
- MIC [9]: 167 µM (≈ 62.9 µg/mL)

Structure (SMILES): COc1ccccc1-c1nnc(SC2=CS(=O)(=O)c3ccccc32)o1
- IC50 [2]: 0.48 µM
- IC50 [3]: 9.9 µM
- IC50 [4]: 3.2 µM
- CC50 at 24 h [5]: 3 µM
- CC50 at 24 h [6]: 16 µM
- MIC [8]: 64 µM (≈ 23.8 µg/mL)
- MIC [9]: 172 µM (≈ 64.1 µg/mL)

Structure (SMILES): O=S1(=O)C=C(Sc2nnc(C3CCCCC3)o2)c2ccccc21
- IC50 [2]: 0.67 µM
- IC50 [3]: 7.6 µM
- IC50 [4]: 2.2 µM
- CC50 at 24 h [5]: 3 µM
- CC50 at 24 h [6]: 15 µM
- MIC [8]: 7 µM (≈ 2.44 µg/mL)
- MIC [9]: 46 µM (≈ 16 µg/mL)

Structure (SMILES): O=S1(=O)C=C(Sc2nnc(-c3ccccc3Cl)o2)c2ccccc21
- IC50 [2]: 0.23 µM
- IC50 [3]: 7.2 µM
- IC50 [4]: 1.2 µM
- CC50 at 24 h [5]: 4 µM
- CC50 at 24 h [6]: 25 µM
- MIC [8]: 6 µM (≈ 2.26 µg/mL)
- MIC [9]: 167 µM (≈ 62.9 µg/mL)

Structure (SMILES): Nc1ccc(-c2nnc(SC3=CS(=O)(=O)c4ccccc43)o2)cc1
- IC50 [2]: 1.01 µM
- IC50 [3]: 13.8 µM
- IC50 [4]: 4.5 µM
- CC50 at 24 h [5]: 4 µM
- CC50 at 24 h [6]: 24 µM
- MIC [8]: 33 µM (≈ 11.8 µg/mL)
- MIC [9]: > 179 µM

Structure (SMILES): O=S1(=O)C=C(Sc2nnc(-c3cccnc3)o2)c2ccccc21
- IC50 [2]: 0.59 µM
- IC50 [3]: 6.3 µM
- IC50 [4]: 2.6 µM
- CC50 at 24 h [5]: 4 µM
- CC50 at 24 h [6]: 14 µM
- MIC [8]: 4 µM (≈ 1.37 µg/mL)
- MIC [9]: 4 µM (≈ 1.37 µg/mL)

Structure (SMILES): CC(=O)Nc1ccc(-c2nnc(SC3=CS(=O)(=O)c4ccccc43)o2)cc1
- IC50 [2]: 0.16 µM
- IC50 [3]: 20.4 µM
- IC50 [4]: 4.4 µM
- CC50 at 24 h [5]: 4 µM
- CC50 at 24 h [6]: 31 µM
- MIC [8]: > 160 µM
- MIC [9]: > 160 µM

Structure (SMILES): C[C@@H]1[C@H](O)[C@@H](C)/C=C/C=C/C=C/C=C/C=C/C=C/C=C/[C@H](O[C@@H]2O[C@H](C)[C@@H](O)[C@H](N)[C@@H]2O)C[C@@H]2O[C@](O)(C[C@@H](O)C[C@@H](O)[C@H](O)CC[C@@H](O)C[C@@H](O)CC(=O)O[C@H]1C)C[C@H](O)[C@H]2C(=O)O [AMPHOTERICIN B]
- MIC [8]: 0.25 µM (≈ 0.231 µg/mL)
- MIC [9]: 0.18 µM (≈ 0.166 µg/mL)

Structure (SMILES): OC(Cn1cncn1)(Cn1cncn1)c1ccc(F)cc1F [FLUCONAZOLE]
- MIC [8]: 0.3 µM (≈ 0.0919 µg/mL)
- MIC [9]: 8 µM (≈ 2.45 µg/mL)

Structure (SMILES): COc1c(C)c2c(c(O)c1C/C=C(\C)CCC(=O)O)C(=O)OC2 [MYCOPHENOLIC ACID]
- IC50 [2]: 0.12 µM
- IC50 [3]: 0.26 µM

Reference: ChEMBL document CHEMBL4265991 (Bioorg Med Chem, 2018)
